Assay results from ChEMBL document CHEMBL1127855, “Antitumor agents. 144. New gamma-lactone ring-modified arylamino etoposide analogs as inhibitors of human DNA topoisomerase II” (1994).

Tests used:
Nucleic Acid = test: Percent of cellular protein-DNA complex formation at concentration of 20 uM; type: functional; settings: Homo sapiens
KB = test: Cytotoxicity against KB-ATCC cell lines after a 3-day incubation; type: functional; settings: Homo sapiens, 72 h, read-out: ID50 (the source's name)
Summary of the method: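 KB-ATCC cells were incubated with compound for 3 days. The read-out was cell number, and ID50 was taken as the concentration giving a 50% reduction.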

[1] = target: DNA topoisomerase II (Homo sapiens) (UniProt P11388+Q02880); test: Inhibition of human DNA topoisomerase II activity; type: protein assay
Summary of the method: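 Each compound was tested in triplicate at 5, 10, 25, 50 and 100 µM. ID50 was set from the degree of inhibition seen at these concentrations.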

Row | SMILES | Complex formation (Nucleic Acid) [%] | IC50 (KB) [µM] | ID50 [1] [µM]
1 | COc1cc([C@@H]2c3cc4c(cc3[C@@H](Nc3ccc(F)cc3)[C@H]3COC[C@H]23)OCO4)cc(OC)c1O | 125 | 4.1 | 50
2 | COc1cc([C@@H]2c3cc4c(cc3[C@@H](Nc3ccc(F)cc3)[C@H]3CO[C@@H](O)[C@H]23)OCO4)cc(OC)c1O | 87 | 2.2 | 50
3 | COc1cc([C@@H]2c3cc4c(cc3[C@@H](Nc3ccc(F)cc3)[C@H]3COC(=O)[C@H]23)OCO4)cc(OC)c1O | 213 | 0.24 | 
4 | COc1cc([C@@H]2c3cc4c(cc3[C@@H](Nc3ccccc3)[C@H]3CO[C@@H](OC)[C@H]23)OCO4)cc(OC)c1O | 96 | 5.5 | 100
5 | COc1cc([C@@H]2c3cc4c(cc3[C@@H](Nc3ccc(F)cc3)[C@H]3CO[C@@H](OC)[C@H]23)OCO4)cc(OC)c1O | 66 | 5.5 | > 100
6 | COc1cc([C@@H]2c3cc4c(cc3[C@@H](O[C@@H]3O[C@@H]5CO[C@@H](C)O[C@H]5[C@H](O)[C@H]3O)[C@H]3COC(=O)[C@H]23)OCO4)cc(OC)c1O [ETOPOSIDE] | 100 | 0.2 | 
7 | COc1cc([C@@H]2c3cc4c(cc3[C@@H](Nc3ccccc3)[C@H]3COC[C@H]23)OCO4)cc(OC)c1O | 139 | 2.6 | 50
